Results from ChEMBL document CHEMBL4177575 (Bioorg Med Chem, 2017).
Active and inactive are the calls of the source. No cut-off for these calls is given here.

Experiments:
A549 [1] = test: Induction of morphological changes in human A549 cells assessed as induction of nucleus bright green staining at 1.85 uM incubated for 12 hrs by acridine orange dye based inverted microscopy and fluorescence microscopy; format: functional, cell-based
In short: (§1)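 Untreated control included. A549 cells exposed 12 h at 1.85 μM, then single-stained with acridine orange. Nuclei and morphology examined by inverted and fluorescence microscopy.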

A549 [2] = test: Induction of morphological changes in human A549 cells assessed as induction of apoptotic bodies at 1.85 uM incubated for 12 hrs by acridine orange dye based inverted microscopy and fluorescence microscopy; format: functional, cell-based; in short: as §1
A549 [3] = test: Induction of apoptosis in human A549 cells assessed as viable cell level at 3 uM incubated for 48 hrs by Annexin VFITC and propidium iodide staining based flow cytometry (reference value: 93.27%); format: functional
In short: (§2)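 A549 cells seeded in RPMI 1640 and treated 48 h at 3, 6 or 12 µM. Cells then stained with Annexin V-FITC plus propidium iodide, 30 min at 4 °C in the dark, and analysed on a FACS Calibur flow cytometer.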

A549 [4] = test: Induction of apoptosis in human A549 cells assessed as late apoptotic cell level at 3 uM incubated for 48 hrs by Annexin VFITC and propidium iodide staining based flow cytometry (reference value: 3.4%); format: functional; in short: as §2
A549 [5] = test: Induction of apoptosis in human A549 cells assessed as necrotic cell level at 3 uM incubated for 48 hrs by Annexin VFITC and propidium iodide staining based flow cytometry (reference value: 2.69%); format: functional; in short: as §2
A549 [6] = test: Induction of apoptosis in human A549 cells assessed as early apoptotic cell level at 6 uM incubated for 48 hrs by Annexin VFITC and propidium iodide staining based flow cytometry (reference value: 0.64%); format: functional; in short: as §2
A549 [7] = test: Induction of apoptosis in human A549 cells assessed as late apoptotic cell level at 6 uM incubated for 48 hrs by Annexin VFITC and propidium iodide staining based flow cytometry (reference value: 3.4%); format: functional; in short: as §2
A549 [8] = test: Induction of apoptosis in human A549 cells assessed as viable cell level at 12 uM incubated for 48 hrs by Annexin VFITC and propidium iodide staining based flow cytometry (reference value: 93.27%); format: functional; in short: as §2
A549 [9] = test: Induction of apoptosis in human A549 cells assessed as early apoptotic cell level at 12 uM incubated for 48 hrs by Annexin VFITC and propidium iodide staining based flow cytometry (reference value: 0.64%); format: functional; in short: as §2
A549 [10] = test: Induction of apoptosis in human A549 cells assessed as necrotic cell level at 12 uM incubated for 48 hrs by Annexin VFITC and propidium iodide staining based flow cytometry (reference value: 2.69%); format: functional; in short: as §2

What does the source list for `CNC(=O)c1cc(Oc2ccc(C3=NNC(c4cccc(Br)c4)C3)cc2)ccn1` (stereo not given)?
Activity (A549 [1]): Active; Activity (A549 [2]): Active; Activity (A549 [3]): 88.8%; Activity (A549 [4]): 4.51%; Activity (A549 [5]): 4.49%; Activity (A549 [6]): 7.72%; Activity (A549 [7]): 9.11%; Activity (A549 [8]): 75.55%; Activity (A549 [9]): 11.95%; Activity (A549 [10]): 2.45%
